Reference: ChEMBL document CHEMBL1134373, “A potent, nonpeptidyl 1H-quinolone antagonist for the gonadotropin-releasing hormone receptor” (J Med Chem, 2001)

Tests used:
[1] = Area under curve was determined after intravenous administration of a dose of 0.5 mg/kg; type: ADME, organism-based; design: dose 0.5 mg/kg, route intravenous; conditions: in vivo
Procedure, shortened: (§1)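 Male rhesus monkeys received a single iv dose in ethanol/PEG400/saline (10/40/50, v/v/v) via the brachiocephalic vein. Femoral vein blood was drawn at 5, 15, 30 min and 1, 2, 4, 6, 8, 24 h. Plasma was extracted with ethyl acetate and assayed by LC/MS/MS against an internal standard (LOQ 2.0 ng/mL). AUC came from linear/log trapezoidal rule with extrapolation by Ct/λ; t1/2 = 0.693/λ; Clp = dose/AUC(0-∞).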

[2] = Area under curve was determined after intravenous administration of a dose of 3 mg/kg; type: ADME, organism-based; design: dose 3 mg/kg, route intravenous; conditions: in vivo; procedure, shortened: as §1
[3] = Half life period was determined after intravenous administration of 0.5 mg/kg; type: ADME, organism-based; design: dose 0.5 mg/kg, route intravenous; conditions: in vivo; procedure, shortened: as §1
[4] = Half life period was determined after intravenous administration of 3 mg/kg; type: ADME, organism-based; design: dose 3 mg/kg, route intravenous; conditions: in vivo; procedure, shortened: as §1
[5] = Plasma clearance was determined fter intravenous administration of a dose of 0.5 mg/kg; type: ADME, organism-based; design: dose 0.5 mg/kg, route intravenous; conditions: read-out: ClP; procedure, shortened: as §1
[6] = Plasma clearance was determined fter intravenous administration of a dose of 3 mg/kg; type: ADME, organism-based; design: dose 3 mg/kg, route intravenous; conditions: read-out: ClP; procedure, shortened: as §1
[7] = target: T1, Gonadotropin-releasing hormone receptor (Rattus norvegicus, UniProt P30969); experiment: In vitro inhibition of binding to GnRH receptor in rat
T1 sequence (P30969 whole entry): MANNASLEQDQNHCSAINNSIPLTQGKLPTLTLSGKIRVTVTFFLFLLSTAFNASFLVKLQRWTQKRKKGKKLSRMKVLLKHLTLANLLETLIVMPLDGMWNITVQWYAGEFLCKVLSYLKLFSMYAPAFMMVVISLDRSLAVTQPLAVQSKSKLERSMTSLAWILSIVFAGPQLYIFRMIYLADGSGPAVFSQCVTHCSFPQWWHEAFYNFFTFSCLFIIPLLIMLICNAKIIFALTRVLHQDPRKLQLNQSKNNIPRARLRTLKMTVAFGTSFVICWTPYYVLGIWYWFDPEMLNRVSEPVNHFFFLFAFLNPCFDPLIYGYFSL
Procedure, shortened: (§2)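 Crude membranes came from rat pituitary (rat) or from CHO-K1 cells stably expressing human GnRH receptor (human). Competition was run against [125I-Tyr5]buserelin (1000 Ci/mmol) in 50 mM Tris-HCl pH 7.5 with 2 mM MgCl2 and 0.1% BSA. IC50 is the concentration giving 50% inhibition of specific binding.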

[8] = target: T1, Gonadotropin-releasing hormone receptor; experiment: Functional antagonism at GnRH receptor in rat (PI turnover)
[9] = target: T2, Gonadotropin-releasing hormone receptor (Homo sapiens, UniProt P30968); experiment: Functional antagonism at the human GnRH receptor (PI turnover)
T2 sequence (P30968 whole entry): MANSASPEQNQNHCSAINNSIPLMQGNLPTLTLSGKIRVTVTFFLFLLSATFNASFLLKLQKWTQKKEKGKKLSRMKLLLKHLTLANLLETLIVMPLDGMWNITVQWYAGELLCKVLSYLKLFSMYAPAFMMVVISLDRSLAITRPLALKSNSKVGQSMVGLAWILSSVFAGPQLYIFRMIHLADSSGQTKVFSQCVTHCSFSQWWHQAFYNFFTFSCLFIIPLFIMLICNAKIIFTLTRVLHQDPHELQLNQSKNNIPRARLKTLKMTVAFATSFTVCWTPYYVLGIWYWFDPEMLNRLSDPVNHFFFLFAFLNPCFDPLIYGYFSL
Procedure, shortened: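 CHO cells stably expressing human GnRH receptor were labelled 48 h with 1 μCi [3H]inositol in inositol-free F12 with 10% dialyzed FBS. After washing with PBS containing 10 mM LiCl, cells were preincubated with graded compound for 2 h at 37 °C. 0.5 nM GnRH was then added for 60 min, followed by formic acid lysis. IC50 is inhibition of GnRH-stimulated PI hydrolysis.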

[10] = target: T2, Gonadotropin-releasing hormone receptor; experiment: In vitro inhibition of binding to GnRH receptor in human; procedure, shortened: as §2

AUC [1]: 303 ng·h/mL
AUC [2]: 1320 ng·h/mL
half-life [3]: 9.5 h
half-life [4]: 5 h
clearance [5]: 30 mL/min/kg
clearance [6]: 33 mL/min/kg
IC50 [7]: 4 nM
IC50 [8]: 81 nM
IC50 [9]: 1 nM
IC50 [10]: 0.44 nM
SMILES: Cc1cc(-c2c(OCC[C@@H]3CCN3)c3cc(C(=O)Nc4ccncn4)c(Cl)cc3[nH]c2=O)cc(C)c1C
